An excerpt weighted towards active compounds, which were near 3.8% of everything screened.
KCNK9 inh: inhibitors of human KCNK9 two-pore domain potassium channel. HEK293 KCNK9, FluxOR thallium flux fluorescence; stronger effect = lower value. actives 1.2% (n = 310,000). B-score at 10 µM. Q9NPC2. AID 488922;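 active = ratio B-score over 3 SD below the library mean, with starting fluorescence within 5 SD of its mean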;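 also: negative B-score means less thallium flux so channel inhibition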
hERG protect: compounds protecting human hERG from proarrhythmic drug block; AID 1511; CHO-hERG, FluxOR thallium flux, dofetilide IC70 present; activation (rescue from dofetilide block), less the hit threshold, % at 10 µM; Q12809; actives 0.51% (n = 310,000);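 active = activation above the mean of controls blocked by dofetilide plus 5 SD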;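 also: thallium influx through hERG after potassium depolarization seen as dye fluorescence rise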
KCNQ1 block: human KCNQ1 channel inhibition | P51787 | CHO-K1 KCNQ1, FluxOR thallium flux fluorescence; stronger effect = higher value | B-score at 10 µM | actives 1.3% (n = 310,000);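 active = compounds whose thallium flux B-score, printed positive for inhibition, exceeds three library SD while starting fluorescence stays within three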;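 also: channel opened by potassium depolarization with thallium stimulus after 20 min compound exposure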
Kir21 inh: Kir2.1 (mouse) channel inhibition; HEK293-Kir2.1, FluxOR thallium flux fluorescence; stronger effect = lower value; B-score at 10 µM; actives 0.85% (n = 310,000); AID 1672;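 active = fluorescence ratio B-score at or below minus 3 SD of library scores, with starting-brightness B-score within 2 SD, cut at about -4.2 in these data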;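 also: channel flux triggered by added potassium and thallium sulfate stimulus; B-score of peak minus minimum fluorescence over baseline after thallium stimulus; more negative B-score means stronger Kir2.1 block with less thallium influx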
KCNQ1 act: potentiates or activates the human KCNQ1 potassium channel; actives 0.35% (n = 310,000); CHO-K1 KCNQ1, thallium flux FluxOR fluorescence; stronger effect = higher value; AID 2648; B-score at 10 µM; P51787;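 active = fluorescence ratio B-score, a plate-corrected score, at least three library SD, with initial intensity B-score within 5 SD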
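Medium – assay buffer, equal DMSO in all wells · Material – CHO-K1 cell line with stable KCNQ1 potassium channel expression · Signal – kinetic FluxOR thallium fluorescence, 10-s 1-Hz baseline, 110-s post-stimulus read · Compound – single concentration per compound, DMSO matched to controls · Schedule – 37 °C overnight plating, 90-min dark dye load, 20-min compound pretreatment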
KCNK3 block: human KCNK3 channel inhibition, primary screen | O14649 | CHO-KCNK3 thallium flux, FluxOR fluorescence; stronger effect = lower value | B-score at 10 µM | actives 0.84% (n = 340,000);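 active = B-score under library mean minus 4 SD, starting fluorescence ratio at most library mean plus 5 SD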;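 also: more negative B-score means stronger inhibition of thallium flux through KCNK3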
Target sequence (O14649 whole entry, looked up): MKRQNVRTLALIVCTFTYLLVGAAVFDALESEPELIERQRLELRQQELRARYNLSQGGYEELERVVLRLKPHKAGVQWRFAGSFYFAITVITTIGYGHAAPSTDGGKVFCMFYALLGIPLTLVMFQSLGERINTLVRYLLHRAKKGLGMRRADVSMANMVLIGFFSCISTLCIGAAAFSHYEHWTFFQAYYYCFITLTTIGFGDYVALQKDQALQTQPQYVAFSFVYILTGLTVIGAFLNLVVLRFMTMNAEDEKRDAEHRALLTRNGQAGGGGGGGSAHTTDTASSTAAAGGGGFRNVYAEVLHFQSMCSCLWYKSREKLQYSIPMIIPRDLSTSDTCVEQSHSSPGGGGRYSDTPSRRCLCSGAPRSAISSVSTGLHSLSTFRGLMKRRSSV
KCNK9 inh conf: confirmation of human KCNK9 potassium channel inhibitors; shares compounds with KCNK9 inh; actives 43% (n = 4,900); inhibition, % at 10 µM; HEK293 KCNK9 cells, FluxOR thallium flux fluorescence;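 active = thallium signal inhibited by more than 5 SD of the compound-free buffer control wells, on both duplicate plates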;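 also: 0% = assay buffer control wells without compound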
Kir2-1 spec: mouse Kir2.1 off-target activity of KCNK9 modulators. Kir2.1 cells, FluxOR thallium flux fluorescence. AID 492993. inhibition, % at 10 µM. actives 4% (n = 4,900). shares compounds with KCNK9 inh;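 active = thallium signal drop more than 5 SD beyond the mean of the no-compound control wells, seen in both duplicate plates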;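 also: signal is fluorescence rise after thallium addition divided by baseline fluorescence; plate controls were assay buffer only for no effect and full block by chlorpromazine control for full effect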
KCNK9 uninduced: non-induced cell nonspecific activity of KCNK9 modulators; non-induced KCNK9-HEK293, FluxOR thallium flux; inhibition, % at 10 µM; shares compounds with KCNK9 inh; actives 40% (n = 4,900);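 active = thallium signal drop beyond 5 SD of the untreated control mean, on both duplicate plates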;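 also: plate controls were buffer only IC0 wells for no effect and SID17386958 at its maximal inhibitory level for full effect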
The depositor's hits bear a star; i = inactive; / = no result given.

SMILES	KCNK9 inh	hERG protect	KCNQ1 block	Kir21 inh	KCNQ1 act	KCNK3 block	KCNK9 inh conf	Kir2-1 spec	KCNK9 uninduced
Cc1cccc(N2CCN(C(=O)COc3cccc4c3OC(C)(C)C4)CC2)c1C	-8.7*	-8.7	i	0	i	i	25.0%*	i	i
CCOC(=O)[C@@H]1[C@H]2COc3ccccc3[C@H]2N2C(=O)N(c3ccc(Br)cc3)C(=O)[C@]12C	/	/	/	/	/	i	/	/	/
O=C1OC(Oc2ccccc2)(c2ccccc2)c2ccccc21 (centres undefined)	-10.1*	-16.2	i	-0.24	i	i	51.5%*	i	47.5%*
Cc1ccc(CN2CCN(/N=C/c3ccc(C)s3)CC2)c(C)c1	i	-7.8	i	-0.45	i	i	i	i	i
O=[N+]([O-])c1ccc(N/N=C/c2ccc(OCc3cccc4ccccc34)cc2)nc1	-9.3*	-7.0	i	-0.03	i	i	41.5%*	i	i
Cc1ccc(CSCCNC(=O)CSCc2ccc([N+](=O)[O-])cc2)cc1	i	-5.9	i	-0.92	i	i	i	i	i
COc1ccc(C(=O)N2CCN(c3nc(C4CC4)nc4sc(C)c(C)c34)CC2)cc1	i	-10.7	i	0.74	i	i	/	/	/
CC1CCCN(c2nc(-c3cccnc3)nc3scc(-c4ccccc4)c23)C1 (centres undefined)	-9.08*	-15.0	i	-0.22	i	i	35.0%*	i	35.0%*
Cc1ccc(F)c([C@H]2[C@H]3C=CC[C@@H](C)[C@@H]3C(=O)N2Cc2ccccc2)c1	-8.55*	-26.4	i	-0.15	i	i	52.5%*	i	60.5%*
CCOc1ccccc1N1CCN(S(=O)(=O)c2ccc(Cl)s2)CC1	i	-7.0	i	0.92	i	i	i	i	i
CC(C)C[C@H](NC(=O)OC(C)(C)C)C(=O)N/N=C/C1=Cc2ccccc2OC1C (some centres undefined)	-11.2*	-10.0	i	0.23	i	i	67.5%*	i	32.5%*
CCOP(=O)(OCC)c1nc(-c2cccc3ccccc23)oc1N1CCOCC1	i	-14.3	i	-2	i	i	/	/	/
C#CCN(C)Cc1ccccc1	i	-8.6	i	-0.1	i	i	/	/	/
Cc1cc(C)nc(N/C(=N\S(=O)(=O)Cc2ccccc2)Nc2ccccc2Br)n1	-9.38*	-9.0	i	1.91	i	i	40.5%*	i	i
CCN(CC(=O)Nc1cc(Cl)ccc1C)C(=O)Cc1sc(C)nc1-c1ccc(F)cc1	-9.8*	-15.3	i	-1.32	i	-9.73*	i	i	30.0%*
Cc1ccc(OCC(=O)N(Cc2ccco2)c2c(N)n(Cc3ccccc3)c(=O)[nH]c2=O)cc1C	/	/	/	/	/	i	/	/	/
Cc1ccc(SCC2(O)CCN(S(=O)(=O)c3ccc(Cl)cc3)CC2)cc1	i	-10.0	i	-1.05	80*	i	i	i	i
Oc1ccccc1Cn1c(-c2ccccc2O)nc2ccccc21	i	-11.0	i	0.63	i	i	/	/	/
Cc1nn(C)cc1/C=N\NC(=O)c1ccc2c(c1)c(C)c(C)n2Cc1ccccc1	-18.8*	1.3	i	0.9	i	i	64.0%*	i	39.5%*
CCCCN(CC)C(=O)c1cc2cc3ccc(Cl)cc3nc2o1	-8.46*	-6.4	i	1.06	i	i	44.0%*	i	i
Cc1c(C(=O)N2CCN(c3ncccn3)CC2)oc2ccc(Cl)cc12	/	/	/	/	/	i	/	/	/
c1ccc(CN2CCN(c3nc(-c4ccccc4)nc4ccccc34)CC2)cc1	-16.8*	-9.4	i	0.9	i	i	34.5%*	i	27.5%*
CCCCn1c(N)c(N(CCOC)C(=O)c2cccc(S(=O)(=O)N(C)c3ccc(C)cc3)c2)c(=O)[nH]c1=O	i	-10.8	i	0.48	i	i	/	/	/
Cc1ccnc(NC(=O)CNC(=O)c2ccc3ccccc3c2)c1	i	-19.1	i	1.08	i	i	/	/	/
Cc1sc(NC(=O)COc2ccccc2)c(C#N)c1-c1ccccc1	i	-4.9	i	-2.6	i	i	/	/	/
SMILES	KCNK9 inh	hERG protect	KCNQ1 block	Kir21 inh	KCNQ1 act	KCNK3 block	KCNK9 inh conf	Kir2-1 spec	KCNK9 uninduced
CCN=c1scc(-c2ccco2)n1/N=C/c1ccc(O)cc1	i	-11.3	i	0.79	i	i	/	/	/
CS(=O)(=O)N(CC(=O)N1CCC(C(N)=O)CC1)Cc1ccc(Cl)c(Cl)c1	i	-3.0	i	-0.01	i	i	/	/	/
Cc1ccc(S(=O)(=O)NCC(=O)OCc2nnc(-c3ccccc3)o2)cc1	i	-18.4	i	1.06	i	i	/	/	/
Cc1ccc(/C=N/NC(=O)CSc2nc3ccccc3n2Cc2ccc(Cl)cc2)o1	-21.2*	-11.4	i	1.44	i	i	62.5%*	i	50.5%*
COC(=O)c1ccc(COc2cc(O)c3c(c2)OC(C)(C)CC3=O)cc1	i	-5.8	i	0	i	i	/	/	/
Cc1ccccc1CN(CC(=O)Nc1cccc([N+](=O)[O-])c1)S(=O)(=O)c1ccc(Cl)cc1	i	-10.2	9*	-0.01	i	i	i	i	i
OC1(c2ccc(OC(F)F)cc2)CSC(=Nc2cccnc2)N1C1CC1 (centres undefined)	i	-12.8	i	-0.99	i	i	/	/	/
N#Cc1ccc(-c2ccccc2)nc1SCC(=O)c1cccc(Cl)c1	-8.67*	-6.9	i	0	i	i	34.5%*	i	46.0%*
O=C(CSc1ccc(Cl)cc1)N1CCN(c2ncc(C(F)(F)F)cc2Cl)CC1	i	-5.9	i	0.6	i	i	i	i	i
O=C(c1cc(COc2c(F)cccc2F)on1)N1CCC(c2ccccc2Cl)C1 (centres undefined)	i	-11.1	i	-0.03	i	i	i	43.0%*	i
Cc1cc(OCC(=O)NCC(c2cccs2)N2CCOCC2)ccc1C(C)C (centres undefined)	i	-14.6	i	-1.94	i	i	/	/	/
O=[N+]([O-])c1ccccc1/C=C\C=N\N1CCN(c2ccccc2)CC1	i	-16.0	i	0.99	i	i	/	/	/
CC(C)C[C@H]1CNC(=S)N1CC1CCCN1C[C@H](CC(C)C)N1C[C@H](CC(C)C)N(CCc2ccccc2)C1=S (some centres undefined)	/	/	/	/	/	i	/	/	/
COc1ccc(CN(C)C(=O)COC(=O)c2c(-c3ccccc3Cl)noc2C)cc1	i	-1.9	i	-0.03	i	i	/	/	/

Screening results: PubChem, Johns Hopkins Ion Channel Center
